Article PMC5741288 (Pain Reports, 2016)
Marks after values point to notes of the source that are not given here.

Assay: Treatment-emergent adverse events, tolerability
Format: in vivo, healthy men
Method in brief: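 Healthy men received single oral tablet doses (part 1: 1–225 mg; part 2: 10, 50 mg) or placebo under double-blind randomisation. Treatment-emergent adverse events were recorded along with clinical laboratory tests, ECG, oral temperature, vital signs and physical examinations, through follow-up.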

## CC(C)(O)c1ccccc1-c1ccc2[nH]c(/C=C/c3ccc(C(F)(F)F)cc3)nc2c1 [JNJ-39439335, trans-2-(2-{2-[2-(4-Trifluoromethyl-phenyl)-vinyl]-1H-benzimidazol-5-yl}-phenyl)-propan-2-ol]
Part 1, 30 mg (N = 5)
  TEAE Burning sensation: 0 n (%)
  TEAE Chills: 0 n (%)
  TEAE Dizziness: 1 (20) n (%)
  TEAE Dizziness postural: 0 n (%)
  TEAE Dysgeusia: 1 (20) n (%)
  TEAE Fatigue: 0 n (%)
  TEAE Feeling cold: 5 (100) n (%)
  TEAE Feeling hot: 4 (80) n (%)
  TEAE Headache: 0 n (%)
  TEAE Hematoma: 0 n (%)
  TEAE Hyperhidrosis: 0 n (%)
  TEAE Hypoesthesia: 0 n (%)
  TEAE Hypogeusia: 0 n (%)
  TEAE Nausea: 0 n (%)
  TEAE Orthostatic hypotension: 1 (20) n (%)
  TEAE Paresthesia: 0 n (%)
  TEAE Pruritus: 0 n (%)
  TEAE Pyrexia: 3 (60) n (%)
  TEAE Rhinitis: 0 n (%)
  TEAE Thermal burn: 1 (20) n (%)
  TEAE Thermohypoesthesia: 3 (60) n (%)
  Total no. participants with AEs: 5 (100) n (%)
Part 1, 60 mg (N = 6)
  TEAE Agusia: 0 n (%)
  TEAE Back pain: 0 n (%)
  TEAE Burning sensation: 0 n (%)
  TEAE Chills: 0 n (%)
  TEAE Dizziness: 0 n (%)
  TEAE Dizziness postural: 0 n (%)
  TEAE Dysgeusia: 1 (17) n (%)
  TEAE Fatigue: 0 n (%)
  TEAE Feeling cold: 4 (67) n (%)
  TEAE Feeling hot: 1 (17) n (%)
  TEAE Headache: 0 n (%)
  TEAE Hematoma: 0 n (%)
  TEAE Hyperhidrosis: 0 n (%)
  TEAE Hypoesthesia: 1 (17) n (%)
  TEAE Hypogeusia: 0 n (%)
  TEAE Nausea: 1 (17) n (%)
  TEAE Paresthesia: 0 n (%)
  TEAE Pruritus: 0 n (%)
  TEAE Pyrexia: 4 (67) n (%)
  TEAE Rhinitis: 0 n (%)
  TEAE Thermal burn: 0 n (%)
  TEAE Thermohypoesthesia: 1 (17) n (%)
  Total no. participants with AEs: 6 (100) n (%)
Part 1, 120 mg (N = 6)
  TEAE Agusia: 0 n (%)
  TEAE Back pain: 0 n (%)
  TEAE Burning sensation: 0 n (%)
  TEAE Chills: 1 (17) n (%)
  TEAE Dizziness: 1 (17) n (%)
  TEAE Dizziness postural: 1 (17) n (%)
  TEAE Dysgeusia: 0 n (%)
  TEAE Fatigue: 1 (17) n (%)
  TEAE Feeling cold: 1 (17) n (%)
  TEAE Feeling hot: 1 (17) n (%)
  TEAE Headache: 1 (17) n (%)
  TEAE Hematoma: 1 (17) n (%)
  TEAE Hyperhidrosis: 0 n (%)
  TEAE Hypoesthesia: 1 (17) n (%)
  TEAE Hypogeusia: 0 n (%)
  TEAE Nausea: 1 (17) n (%)
  TEAE Orthostatic hypotension: 0^a n (%)
  TEAE Paresthesia: 0 n (%)
  TEAE Pruritus: 1 (17) n (%)
  TEAE Pyrexia: 4 (67) n (%)
  TEAE Rhinitis: 0 n (%)
  TEAE Thermal burn: 0 n (%)
  TEAE Thermohypoesthesia: 4 (67) n (%)
  Total no. participants with AEs: 6 (100) n (%)
Part 1, 225 mg (N = 6)
  TEAE Agusia: 2 (33) n (%)
  TEAE Back pain: 0 n (%)
  TEAE Burning sensation: 5 (83) n (%)
  TEAE Chills: 1 (17) n (%)
  TEAE Dizziness: 1 (17) n (%)
  TEAE Dizziness postural: 0 n (%)
  TEAE Dysgeusia: 0 n (%)
  TEAE Fatigue: 0 n (%)
  TEAE Feeling cold: 2 (33) n (%)
  TEAE Feeling hot: 5 (83) n (%)
  TEAE Headache: 2 (33) n (%)
  TEAE Hematoma: 0 n (%)
  TEAE Hyperhidrosis: 1 (17) n (%)
  TEAE Hypoesthesia: 0 n (%)
  TEAE Hypogeusia: 0 n (%)
  TEAE Nausea: 0 n (%)
  TEAE Orthostatic hypotension: 1 (17) n (%)
  TEAE Paresthesia: 3 (50) n (%)
  TEAE Pruritus: 1 (17) n (%)
  TEAE Pyrexia: 3 (50) n (%)
  TEAE Rhinitis: 0 n (%)
  TEAE Thermal burn: 3 (50) n (%)
  TEAE Thermohypoesthesia: 5 (83) n (%)
  Total no. participants with AEs: 6 (100) n (%)
Part 1, 225-mg dose group
  Participants with burning feeling (not physical burn): 5 participants
Part 1, of 59 participants receiving JNJ-39439335
  Participants reporting at least 1 TEAE: 50 (85%) n (%)
Part 1, of the 89 participants who received JNJ-39439335 or placebo
  Participants with minor or first-degree burns: 4 participants
Part 1, participants receiving JNJ-39439335
  Thermohypoesthesia, participants: 23 (39%) n (%)
Part 2
  Thermohypoesthesia, participants: 70%
Part 2, 10 mg (N = 19)
  TEAE Disturbance in attention: 1 (5) n (%)
  TEAE Dizziness: 0 n (%)
  TEAE Dizziness postural: 0 n (%)
  TEAE Dysgeusia: 4 (21) n (%)
  TEAE Feeling cold: 9 (47) n (%)
  TEAE Feeling hot: 6 (32) n (%)
  TEAE Headache: 3 (16) n (%)
  TEAE Hyperhidrosis: 2 (11) n (%)
  TEAE Oropharyngeal pain: 1 (5) n (%)
  TEAE Paresthesia: 7 (37) n (%)
  TEAE Pyrexia: 8 (42) n (%)
  TEAE Thermal burn: 0 n (%)
  TEAE Thermohypoesthesia: 9 (47) n (%)
  Total no. participants with AEs: 17 (89) n (%)
Part 2, 50 mg (N = 20)
  TEAE Disturbance in attention: 2 (10) n (%)
  TEAE Dizziness: 2 (10) n (%)
  TEAE Dizziness postural: 1 (5) n (%)
  TEAE Dysgeusia: 5 (25) n (%)
  TEAE Feeling cold: 9 (45) n (%)
  TEAE Feeling hot: 8 (40) n (%)
  TEAE Headache: 3 (15) n (%)
  TEAE Hyperhidrosis: 2 (10) n (%)
  TEAE Oropharyngeal pain: 1 (5) n (%)
  TEAE Paresthesia: 9 (45) n (%)
  TEAE Pyrexia: 11 (55) n (%)
  TEAE Thermal burn: 2 (10) n (%)
  TEAE Thermohypoesthesia: 12 (60) n (%)
  Total no. participants with AEs: 19 (95) n (%)
Part 2, 50-mg dose
  Participants with minor burns of the mouth: 2 participants
Part 2, Total (N = 20)
  TEAE Disturbance in attention: 2 (10) n (%)
  TEAE Dizziness: 2 (10) n (%)
  TEAE Dizziness postural: 2 (10) n (%)
  TEAE Dysgeusia: 7 (35) n (%)
  TEAE Feeling cold: 13 (65) n (%)
  TEAE Feeling hot: 11 (55) n (%)
  TEAE Headache: 5 (25) n (%)
  TEAE Hyperhidrosis: 4 (20) n (%)
  TEAE Oropharyngeal pain: 2 (10) n (%)
  TEAE Paresthesia: 11 (55) n (%)
  TEAE Pyrexia: 12 (60) n (%)
  TEAE Thermal burn: 2 (10) n (%)
  TEAE Thermohypoesthesia: 14 (70) n (%)
  Total no. participants with AEs: 20 (100) n (%)
Parts 1 and 2
  Severe adverse events / withdrawals because of an adverse event: no severe adverse events reported
Single oral doses up to 225 mg
  Tolerability: well tolerated
